# Results: ChEMBL document CHEMBL4177576, “Linker structure-activity relationships in fluorodeoxyglucose chlorambucil conjugates for tumor-targeted chemotherapy” (Bioorg Med Chem, 2017)
# Test system: Fibroblast
# Test: Cytotoxicity against human fibroblasts assessed as inhibition of cell growth incubated for 48 hrs by resazurin reduction test
# Format: cell-based
# Conditions: not given
# In short: (§1)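 Monolayers grown in MEM with 10% fetal calf serum, pyruvate, vitamins, non-essential amino acids and gentamicin at 37 °C, 5% CO2. Cells were seeded at 5×10^3/well and left 16 h to adhere. Compounds were added from DMSO stocks (final 0.5% DMSO) for 48 h continuous exposure, in triplicate. Resazurin 25 μg/mL was then added for 1 h and fluorescence read at 530/590 nm. IC50 was taken from concentration–cell number curves as % of control after blank subtraction.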
row,Compound,IC50 [µM]
1,CC(=O)OC[C@H]1O[C@@H](Oc2ccc(NC(=O)COC(=O)CCCc3ccc(N(CCCl)CCCl)cc3)cc2)[C@H](F)[C@@H](OC(C)=O)[C@@H]1OC(C)=O,32.5
2,CC(=O)OC[C@H]1O[C@@H](OC(=O)c2ccc(NC(=O)CCCc3ccc(N(CCCl)CCCl)cc3)cc2)[C@H](F)[C@@H](OC(C)=O)[C@@H]1OC(C)=O,4
3,CC(=O)OC[C@H]1O[C@@H](NC(=O)c2ccc(NC(=O)CNC(=O)CCCc3ccc(N(CCCl)CCCl)cc3)cc2)[C@H](F)[C@@H](OC(C)=O)[C@@H]1OC(C)=O,8
4,CC(=O)OC[C@H]1O[C@@H](Oc2ccc(NC(=O)CNC(=O)CNC(=O)CCCc3ccc(N(CCCl)CCCl)cc3)cc2)[C@H](F)[C@@H](OC(C)=O)[C@@H]1OC(C)=O,> 50
5,CC(=O)OC[C@H]1O[C@@H](OC(=O)Nc2ccc(NC(=O)CCCc3ccc(N(CCCl)CCCl)cc3)cc2)[C@H](F)[C@@H](OC(C)=O)[C@@H]1OC(C)=O,> 50
6,CC(=O)OC[C@H]1O[C@@H](OC(=O)Nc2ccc(NC(=O)CNC(=O)CCCc3ccc(N(CCCl)CCCl)cc3)cc2)[C@H](F)[C@@H](OC(C)=O)[C@@H]1OC(C)=O,21
7,CC(=O)OC[C@H]1O[C@@H](Oc2ccc(NC(=O)CNC(=O)CCCc3ccc(N(CCCl)CCCl)cc3)cc2)[C@H](F)[C@@H](OC(C)=O)[C@@H]1OC(C)=O,17
8,CC(=O)OC[C@H]1O[C@@H](OC(=O)NCC(=O)Nc2ccc(NC(=O)CCCc3ccc(N(CCCl)CCCl)cc3)cc2)[C@H](F)[C@@H](OC(C)=O)[C@@H]1OC(C)=O,10
9,CC(=O)OC[C@H]1O[C@@H](NC(=O)COC(=O)CCCc2ccc(N(CCCl)CCCl)cc2)[C@H](F)[C@@H](OC(C)=O)[C@@H]1OC(C)=O,> 50

# Test system: PC-3
# Test: Cytotoxicity against human PC3 assessed as inhibition of cell growth incubated for 48 hrs by resazurin reduction test
# Format: functional, cell-based
# Conditions: PC-3, 48 h
# In short: as §1
row,Compound,IC50 [µM]
1,CC(=O)OC[C@H]1O[C@@H](Oc2ccc(NC(=O)COC(=O)CCCc3ccc(N(CCCl)CCCl)cc3)cc2)[C@H](F)[C@@H](OC(C)=O)[C@@H]1OC(C)=O,> 50
2,CC(=O)OC[C@H]1O[C@@H](OC(=O)c2ccc(NC(=O)CCCc3ccc(N(CCCl)CCCl)cc3)cc2)[C@H](F)[C@@H](OC(C)=O)[C@@H]1OC(C)=O,4
3,CC(=O)OC[C@H]1O[C@@H](NC(=O)c2ccc(NC(=O)CNC(=O)CCCc3ccc(N(CCCl)CCCl)cc3)cc2)[C@H](F)[C@@H](OC(C)=O)[C@@H]1OC(C)=O,6
4,CC(=O)OC[C@H]1O[C@@H](Oc2ccc(NC(=O)CNC(=O)CNC(=O)CCCc3ccc(N(CCCl)CCCl)cc3)cc2)[C@H](F)[C@@H](OC(C)=O)[C@@H]1OC(C)=O,20
5,CC(=O)OC[C@H]1O[C@@H](OC(=O)Nc2ccc(NC(=O)CCCc3ccc(N(CCCl)CCCl)cc3)cc2)[C@H](F)[C@@H](OC(C)=O)[C@@H]1OC(C)=O,3.6
6,CC(=O)OC[C@H]1O[C@@H](OC(=O)Nc2ccc(NC(=O)CNC(=O)CCCc3ccc(N(CCCl)CCCl)cc3)cc2)[C@H](F)[C@@H](OC(C)=O)[C@@H]1OC(C)=O,4.9
7,CC(=O)OC[C@H]1O[C@@H](Oc2ccc(NC(=O)CNC(=O)CCCc3ccc(N(CCCl)CCCl)cc3)cc2)[C@H](F)[C@@H](OC(C)=O)[C@@H]1OC(C)=O,7
8,CC(=O)OC[C@H]1O[C@@H](OC(=O)NCC(=O)Nc2ccc(NC(=O)CCCc3ccc(N(CCCl)CCCl)cc3)cc2)[C@H](F)[C@@H](OC(C)=O)[C@@H]1OC(C)=O,6.5
9,CC(=O)OC[C@H]1O[C@@H](NC(=O)COC(=O)CCCc2ccc(N(CCCl)CCCl)cc2)[C@H](F)[C@@H](OC(C)=O)[C@@H]1OC(C)=O,> 50

# Test system: MCF7
# Test: Cytotoxicity against human MCF7 assessed as inhibition of cell growth incubated for 48 hrs by resazurin reduction test
# Format: functional, cell-based
# Conditions: MCF7, 48 h
# In short: as §1
row,Compound,IC50 [µM]
1,CC(=O)OC[C@H]1O[C@@H](Oc2ccc(NC(=O)COC(=O)CCCc3ccc(N(CCCl)CCCl)cc3)cc2)[C@H](F)[C@@H](OC(C)=O)[C@@H]1OC(C)=O,> 50
2,CC(=O)OC[C@H]1O[C@@H](OC(=O)c2ccc(NC(=O)CCCc3ccc(N(CCCl)CCCl)cc3)cc2)[C@H](F)[C@@H](OC(C)=O)[C@@H]1OC(C)=O,6
3,CC(=O)OC[C@H]1O[C@@H](NC(=O)c2ccc(NC(=O)CNC(=O)CCCc3ccc(N(CCCl)CCCl)cc3)cc2)[C@H](F)[C@@H](OC(C)=O)[C@@H]1OC(C)=O,7
4,CC(=O)OC[C@H]1O[C@@H](Oc2ccc(NC(=O)CNC(=O)CNC(=O)CCCc3ccc(N(CCCl)CCCl)cc3)cc2)[C@H](F)[C@@H](OC(C)=O)[C@@H]1OC(C)=O,32
5,CC(=O)OC[C@H]1O[C@@H](OC(=O)Nc2ccc(NC(=O)CCCc3ccc(N(CCCl)CCCl)cc3)cc2)[C@H](F)[C@@H](OC(C)=O)[C@@H]1OC(C)=O,35
6,CC(=O)OC[C@H]1O[C@@H](OC(=O)Nc2ccc(NC(=O)CNC(=O)CCCc3ccc(N(CCCl)CCCl)cc3)cc2)[C@H](F)[C@@H](OC(C)=O)[C@@H]1OC(C)=O,15
7,CC(=O)OC[C@H]1O[C@@H](Oc2ccc(NC(=O)CNC(=O)CCCc3ccc(N(CCCl)CCCl)cc3)cc2)[C@H](F)[C@@H](OC(C)=O)[C@@H]1OC(C)=O,16
8,CC(=O)OC[C@H]1O[C@@H](OC(=O)NCC(=O)Nc2ccc(NC(=O)CCCc3ccc(N(CCCl)CCCl)cc3)cc2)[C@H](F)[C@@H](OC(C)=O)[C@@H]1OC(C)=O,13
9,CC(=O)OC[C@H]1O[C@@H](NC(=O)COC(=O)CCCc2ccc(N(CCCl)CCCl)cc2)[C@H](F)[C@@H](OC(C)=O)[C@@H]1OC(C)=O,> 50

# Test system: A549
# Test: Cytotoxicity against human A549 assessed as inhibition of cell growth incubated for 48 hrs by resazurin reduction test
# Format: functional, cell-based
# Conditions: A549, 48 h
# In short: as §1
row,Compound,IC50 [µM]
1,CC(=O)OC[C@H]1O[C@@H](Oc2ccc(NC(=O)COC(=O)CCCc3ccc(N(CCCl)CCCl)cc3)cc2)[C@H](F)[C@@H](OC(C)=O)[C@@H]1OC(C)=O,39
2,CC(=O)OC[C@H]1O[C@@H](OC(=O)c2ccc(NC(=O)CCCc3ccc(N(CCCl)CCCl)cc3)cc2)[C@H](F)[C@@H](OC(C)=O)[C@@H]1OC(C)=O,1.7
3,CC(=O)OC[C@H]1O[C@@H](NC(=O)c2ccc(NC(=O)CNC(=O)CCCc3ccc(N(CCCl)CCCl)cc3)cc2)[C@H](F)[C@@H](OC(C)=O)[C@@H]1OC(C)=O,30
4,CC(=O)OC[C@H]1O[C@@H](Oc2ccc(NC(=O)CNC(=O)CNC(=O)CCCc3ccc(N(CCCl)CCCl)cc3)cc2)[C@H](F)[C@@H](OC(C)=O)[C@@H]1OC(C)=O,> 50
5,CC(=O)OC[C@H]1O[C@@H](OC(=O)Nc2ccc(NC(=O)CCCc3ccc(N(CCCl)CCCl)cc3)cc2)[C@H](F)[C@@H](OC(C)=O)[C@@H]1OC(C)=O,2
6,CC(=O)OC[C@H]1O[C@@H](OC(=O)Nc2ccc(NC(=O)CNC(=O)CCCc3ccc(N(CCCl)CCCl)cc3)cc2)[C@H](F)[C@@H](OC(C)=O)[C@@H]1OC(C)=O,9
7,CC(=O)OC[C@H]1O[C@@H](OC(=O)NCC(=O)Nc2ccc(NC(=O)CCCc3ccc(N(CCCl)CCCl)cc3)cc2)[C@H](F)[C@@H](OC(C)=O)[C@@H]1OC(C)=O,13
8,CC(=O)OC[C@H]1O[C@@H](NC(=O)COC(=O)CCCc2ccc(N(CCCl)CCCl)cc2)[C@H](F)[C@@H](OC(C)=O)[C@@H]1OC(C)=O,15

# Test system: M4Beu cell line
# Test: Cytotoxicity against human M4Beu assessed as inhibition of cell growth incubated for 48 hrs by resazurin reduction test
# Format: functional, cell-based
# Conditions: not given
# In short: as §1
row,Compound,IC50 [µM]
1,CC(=O)OC[C@H]1O[C@@H](Oc2ccc(NC(=O)COC(=O)CCCc3ccc(N(CCCl)CCCl)cc3)cc2)[C@H](F)[C@@H](OC(C)=O)[C@@H]1OC(C)=O,> 50
2,CC(=O)OC[C@H]1O[C@@H](OC(=O)c2ccc(NC(=O)CCCc3ccc(N(CCCl)CCCl)cc3)cc2)[C@H](F)[C@@H](OC(C)=O)[C@@H]1OC(C)=O,6
3,CC(=O)OC[C@H]1O[C@@H](NC(=O)c2ccc(NC(=O)CNC(=O)CCCc3ccc(N(CCCl)CCCl)cc3)cc2)[C@H](F)[C@@H](OC(C)=O)[C@@H]1OC(C)=O,17.8
4,CC(=O)OC[C@H]1O[C@@H](Oc2ccc(NC(=O)CNC(=O)CNC(=O)CCCc3ccc(N(CCCl)CCCl)cc3)cc2)[C@H](F)[C@@H](OC(C)=O)[C@@H]1OC(C)=O,> 50
5,CC(=O)OC[C@H]1O[C@@H](OC(=O)Nc2ccc(NC(=O)CCCc3ccc(N(CCCl)CCCl)cc3)cc2)[C@H](F)[C@@H](OC(C)=O)[C@@H]1OC(C)=O,29
6,CC(=O)OC[C@H]1O[C@@H](OC(=O)Nc2ccc(NC(=O)CNC(=O)CCCc3ccc(N(CCCl)CCCl)cc3)cc2)[C@H](F)[C@@H](OC(C)=O)[C@@H]1OC(C)=O,31
7,CC(=O)OC[C@H]1O[C@@H](Oc2ccc(NC(=O)CNC(=O)CCCc3ccc(N(CCCl)CCCl)cc3)cc2)[C@H](F)[C@@H](OC(C)=O)[C@@H]1OC(C)=O,15
8,CC(=O)OC[C@H]1O[C@@H](OC(=O)NCC(=O)Nc2ccc(NC(=O)CCCc3ccc(N(CCCl)CCCl)cc3)cc2)[C@H](F)[C@@H](OC(C)=O)[C@@H]1OC(C)=O,18
9,CC(=O)OC[C@H]1O[C@@H](NC(=O)COC(=O)CCCc2ccc(N(CCCl)CCCl)cc2)[C@H](F)[C@@H](OC(C)=O)[C@@H]1OC(C)=O,> 50

# Test system: PA-1
# Test: Cytotoxicity against human PA1 assessed as inhibition of cell growth incubated for 48 hrs by resazurin reduction test
# Format: functional, cell-based
# Conditions: PA-1, 48 h
# In short: as §1
row,Compound,IC50 [µM]
1,CC(=O)OC[C@H]1O[C@@H](Oc2ccc(NC(=O)COC(=O)CCCc3ccc(N(CCCl)CCCl)cc3)cc2)[C@H](F)[C@@H](OC(C)=O)[C@@H]1OC(C)=O,7.6
2,CC(=O)OC[C@H]1O[C@@H](OC(=O)c2ccc(NC(=O)CCCc3ccc(N(CCCl)CCCl)cc3)cc2)[C@H](F)[C@@H](OC(C)=O)[C@@H]1OC(C)=O,0.45
3,CC(=O)OC[C@H]1O[C@@H](NC(=O)c2ccc(NC(=O)CNC(=O)CCCc3ccc(N(CCCl)CCCl)cc3)cc2)[C@H](F)[C@@H](OC(C)=O)[C@@H]1OC(C)=O,13
4,CC(=O)OC[C@H]1O[C@@H](Oc2ccc(NC(=O)CNC(=O)CNC(=O)CCCc3ccc(N(CCCl)CCCl)cc3)cc2)[C@H](F)[C@@H](OC(C)=O)[C@@H]1OC(C)=O,4
5,CC(=O)OC[C@H]1O[C@@H](OC(=O)Nc2ccc(NC(=O)CCCc3ccc(N(CCCl)CCCl)cc3)cc2)[C@H](F)[C@@H](OC(C)=O)[C@@H]1OC(C)=O,1.2
6,CC(=O)OC[C@H]1O[C@@H](OC(=O)Nc2ccc(NC(=O)CNC(=O)CCCc3ccc(N(CCCl)CCCl)cc3)cc2)[C@H](F)[C@@H](OC(C)=O)[C@@H]1OC(C)=O,1.3
7,CC(=O)OC[C@H]1O[C@@H](Oc2ccc(NC(=O)CNC(=O)CCCc3ccc(N(CCCl)CCCl)cc3)cc2)[C@H](F)[C@@H](OC(C)=O)[C@@H]1OC(C)=O,1.5
8,CC(=O)OC[C@H]1O[C@@H](OC(=O)NCC(=O)Nc2ccc(NC(=O)CCCc3ccc(N(CCCl)CCCl)cc3)cc2)[C@H](F)[C@@H](OC(C)=O)[C@@H]1OC(C)=O,0.8
9,CC(=O)OC[C@H]1O[C@@H](NC(=O)COC(=O)CCCc2ccc(N(CCCl)CCCl)cc2)[C@H](F)[C@@H](OC(C)=O)[C@@H]1OC(C)=O,3.8
